Results on two molecules are retold here after ChEMBL document CHEMBL1772954, “Antifungal, cytotoxic and SAR studies of a series of N-alkyl, N-aryl and N-alkylphenyl-1,4-pyrrolediones and related compounds” (Bioorg Med Chem, 2011).

Molecules are shown by their SMILES. Converted amounts (≈) assume the structure as drawn.

One data set relates to Trichophyton rubrum. As to the kind of experiment: Antifungal activity against Trichophyton rubrum C 113 2000. The class given is functional. The procedure, abridged:
(§1)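 Dermatophytes tested by CLSI M38-A2 microdilution in MOPS-buffered RPMI-1640 at pH 7.0. Inoculum 1-5 × 10^3 CFU/mL; compounds 250 to 0.24 µg/ml in twofold steps, final DMSO <1%. Incubated at 28 °C in a moist, dark chamber and read according to control growth. MIC is the lowest concentration with complete inhibition. MFC is the lowest concentration with no growth after duplicate subculture on SDA.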

In the next data set the test system is Aspergillus flavus. As to the kind of experiment: Antifungal activity against Aspergillus flavus ATCC 9170. The class given is functional. The essentials:
(§2)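 Broth microdilution per CLSI M38-A2 in RPMI-1640 with MOPS at pH 7.0. Inoculum 1-5 × 10^3 CFU/mL, with twofold compound dilutions spanning 250-0.24 µg/ml (final DMSO <1%). Plates incubated at 35 °C, moist and dark, and read when the control fungus had grown. MIC is total growth inhibition. MFC comes from subculturing clear wells in duplicate onto SDA.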

The test system of the next data set is Nannizzia gypsea. As to the kind of experiment: Antifungal activity against Microsporum gypseum C 115 2000. The class given is functional. The essentials:
as §1

The next data set concerns Aspergillus fumigatus. As to the kind of experiment: Antifungal activity against Aspergillus fumigatus ATCC 26934. The class given is functional. The procedure, abridged:
as §2

For a further data set, the system named is Aspergillus niger. As to the kind of experiment: Antifungal activity against Aspergillus niger ATCC 9029. It counts as functional. The procedure, abridged: as §2
The next data set deals with SF-268. As to the kind of experiment: Cytotoxicity against human SF268 cells assessed as cell growth after 2 days by sulforhodamine B assay. It counts as functional. As to conditions: SF-268, 48 h. The procedure, abridged: (§3)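 NCI cell lines were run by the Monks method: cells were plated with compounds from DMSO stocks and incubated 2 days at 37 °C in 5% CO2, in duplicate. Cells were fixed with cold TCA, stained with 0.4% SRB, and the bound dye was solubilized in 10 mM tris-base and read at 515 nm. The zero-day control was subtracted, and GI50 was taken from the curves.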
In general terms: Sulforhodamine B stains cellular protein and so reports cell mass.

The test system of a further data set is Saccharomyces cerevisiae. As to the kind of experiment: Antifungal activity against Saccharomyces cerevisiae ATCC 9763. The class given is functional. The essentials:
(§4)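 CLSI M27-A3 broth microdilution in RPMI-1640 buffered to pH 7.0 with MOPS. Inoculum 1-5 × 10^3 CFU/mL. Compound twofold dilutions from 250 to 0.24 µg/ml, final DMSO <1%. Incubated at 35 °C in a moist, dark chamber and read at 48 h. MIC is the lowest concentration giving total growth inhibition. For MFC, 5 µL from clear wells was plated in duplicate on SDA; MFC is the lowest concentration with no growth.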

The subject of the next data set is NCI-H460. As to the kind of experiment: Cytotoxicity against human H460 cells assessed as cell growth after 2 days by sulforhodamine B assay. It counts as functional. The following applies: NCI-H460, 48 h. The essentials: as §3
The nature of data set [1]: Cytotoxicity against human erythrocytes assessed as hemolysis by spectrometric analysis. The class given is cell-based, Erythrocyte. The procedure, abridged:
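Human heparinized red blood cells were washed in PBS at pH 7.0 and suspended at 4% in sterile 5% glucose. Compounds from DMSO stocks were diluted in 5% glucose to final concentrations of 250 to 0.24 µg/ml and incubated with the cells at 37 °C. Released hemoglobin was read at 540 nm. HC50 is the concentration giving 50% lysis relative to the drug-free value.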

In a further data set the test system is Candida albicans. As to the kind of experiment: Antifungal activity against Candida albicans ATCC 10213. It counts as functional. The essentials:
as §4

Data set [2] concerns Trichophyton mentagrophytes. As to the kind of experiment: Antifungal activity against Trichophyton mentagrophytes ATCC 9972. It counts as functional. The essentials:
as §1

A further data set has as its system Candida tropicalis. As to the kind of experiment: Antifungal activity against Candida tropicalis C 131 2000. The class given is functional. The essentials:
as §4

The next data set deals with Cryptococcus neoformans. As to the kind of experiment: Antifungal activity against Cryptococcus neoformans ATCC 32264. The class given is functional. The procedure, abridged:
as §4

A further data set relates to MCF7. As to the kind of experiment: Cytotoxicity against human MCF7 cells assessed as cell growth after 2 days by sulforhodamine B assay. The class given is functional. As to conditions: MCF7, 48 h. The procedure, abridged: as §3

As to `CCCCN1C(=O)C=CC1=O`, the MFC against Trichophyton rubrum stood at 1.95 µg/mL (≈ 12.7 µM); in the data set on Aspergillus flavus it was 7.81 µg/mL (≈ 51 µM); with Nannizzia gypsea, 3.9 µg/mL (≈ 25.5 µM); in the data set on Aspergillus fumigatus it was 1.95 µg/mL (≈ 12.7 µM); against Aspergillus niger, 3.9 µg/mL (≈ 25.5 µM); against Saccharomyces cerevisiae, 1.95 µg/mL (≈ 12.7 µM). For the same molecule, the MFC in the data set on Candida albicans amounted to 15.6 µg/mL (≈ 102 µM); in data set [2], 3.9 µg/mL (≈ 25.5 µM); with Candida tropicalis, 3.9 µg/mL (≈ 25.5 µM); with Cryptococcus neoformans, 7.81 µg/mL (≈ 51 µM). Besides, the MIC was found to be 1.95 µg/mL (≈ 12.7 µM) in the data set with Trichophyton rubrum; 1.95 µg/mL (≈ 12.7 µM) against Aspergillus flavus; 3.9 µg/mL (≈ 25.5 µM) in the data set on Nannizzia gypsea; 1.95 µg/mL (≈ 12.7 µM) with Aspergillus fumigatus; 3.9 µg/mL (≈ 25.5 µM) against Aspergillus niger; 1.95 µg/mL (≈ 12.7 µM) in the data set with Saccharomyces cerevisiae. Further, the MIC against Candida albicans was 3.9 µg/mL (≈ 25.5 µM); in [2], 1.95 µg/mL (≈ 12.7 µM); in the data set with Candida tropicalis it was 3.9 µg/mL (≈ 25.5 µM); in the data set on Cryptococcus neoformans, 3.9 µg/mL (≈ 25.5 µM). The 50% growth inhibitory concentration (GI50) in the data set with SF-268, in the data set with NCI-H460 and in the data set with MCF7 was over 10 µg/mL each time. The HC50 in data set [1] was over 250 µg/mL.

Take `CCN1C(=O)C=CC1=O` [N-ETHYLMALEIMIDE]: the minimum fungicidal concentration (MFC) with Trichophyton rubrum was 3.9 µg/mL (≈ 31.2 µM); with Aspergillus flavus it was 15.6 µg/mL (≈ 125 µM); with Nannizzia gypsea, 7.81 µg/mL (≈ 62.4 µM); against Aspergillus fumigatus, 31.2 µg/mL (≈ 250 µM); in the data set on Aspergillus niger it was 15.6 µg/mL (≈ 125 µM); in the data set with Saccharomyces cerevisiae it was 15.6 µg/mL (≈ 125 µM). Besides, the MFC was 250 µg/mL (≈ 2000 µM) in the data set with Candida albicans, 15.6 µg/mL (≈ 125 µM) in data set [2], 125 µg/mL (≈ 999 µM) against Candida tropicalis and 31.2 µg/mL (≈ 250 µM) against Cryptococcus neoformans. In addition, the minimum inhibitory concentration (MIC) in the data set on Trichophyton rubrum amounted to 3.9 µg/mL (≈ 31.2 µM); in the data set with Aspergillus flavus, 15.6 µg/mL (≈ 125 µM); in the data set on Nannizzia gypsea it was 7.81 µg/mL (≈ 62.4 µM); against Aspergillus fumigatus, 15.6 µg/mL (≈ 125 µM); in the data set with Aspergillus niger it was 7.81 µg/mL (≈ 62.4 µM); with Saccharomyces cerevisiae, 7.81 µg/mL (≈ 62.4 µM). The minimal inhibitory concentration (MIC) against Candida albicans stood at 62.5 µg/mL (≈ 499 µM); in data set [2], 7.81 µg/mL (≈ 62.4 µM); in the data set with Candida tropicalis it was 62.5 µg/mL (≈ 499 µM); in the data set with Cryptococcus neoformans it was 15.6 µg/mL (≈ 125 µM). For the same molecule, the 50% growth inhibitory concentration (GI50) was 6.5 µg/mL (≈ 51.9 µM) in the data set with SF-268, 6.7 µg/mL (≈ 53.5 µM) in the data set with NCI-H460 and 9.9 µg/mL (≈ 79.1 µM) with MCF7. Further, in [1], the 50% haemolytic concentration (HC50) was over 250 µg/mL.

As a reminder, the MFC is the lowest tested concentration that kills the fungus rather than only halting it. A high value points to weaker fungicidal potency. For orientation: MIC means the smallest concentration in the dilution series that meets the test's criterion for growth inhibition. The low end stands for inhibition by little substance, the high end for a need for much substance. A word on the GI50: it is the concentration giving 50% growth inhibition. A word on the HC50: it is the concentration giving 50% haemolysis.
